In ChEMBL document CHEMBL5705892, “MK-2206, an allosteric Akt inhibitor, enhances antitumor efficacy by standard chemotherapeutic agents or molecular targeted drugs in vitro and in vivo” (Mol Cancer Ther, 2010):
Activity calls are given as the source filed them. The calls are words filed in the database; no cut-off is given here.

How the values were obtained:
[1] = system: NCI-H358; assay: Antiproliferative activity against human NCI-H358 cells assessed as reduction in cell proliferation measured after 72 hrs by celltiter-glo assay; format: functional, cell-based; settings: NCI-H358, 72 h
Procedure, shortened: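 Cells in RPMI 1640 with 10% heat-inactivated FBS at 37°C and 5% CO₂ were seeded at 2 to 3 × 10³ per well. […] Growth was read as cellular ATP by CellTiter-Glo.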

[2] = system: HCC70; assay: Synergistic antiproliferative activity against human HCC70 cells assessed as combination index at ED75 measured after 72 hrs in presence of lapatinib by celltiter-glo assay; format: functional
Procedure, shortened: (§1)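 Cells grown in RPMI 1640 with 10% heat-inactivated FBS at 37°C, 5% CO₂. Seeded at 2 to 3 × 10³ per well; drugs added 24 h later. […] Viability read as cellular ATP by CellTiter-Glo. CI calculated by Chou–Talalay from median-effect plots at ED50, ED75 and ED90.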

[3] = system: HCC1954; assay: Synergistic antiproliferative activity against human HCC1954 cells assessed as combination index at ED75 measured after 72 hrs in presence of lapatinib by celltiter-glo assay; format: functional; procedure, shortened: as §1
[4] = system: SK-OV-3; assay: Synergistic antiproliferative activity against human SK-OV-3 cells assessed as combination index at ED75 measured after 72 hrs in presence of lapatinib by celltiter-glo assay; format: functional
[5] = system: HCC827; assay: Synergistic antiproliferative activity against human HCC827 cells assessed as combination index at ED90 measured after 72 hrs in presence of erlotinib by celltiter-glo assay; format: functional; procedure, shortened: as §1
[6] = system: NCI-H1299; assay: Synergistic antiproliferative activity against human NCI-H1299 cells assessed as combination index at ED90 measured after 72 hrs in presence of erlotinib by celltiter-glo assay; format: functional
[7] = Toxicity in human NCI-H292 cells xenografted CD-1 mouse assessed as weight loss at 120 mg/kg, po administered 3 times per week for 2 weeks starting 2 hrs post-erlotinib treatment and measured on day 16; format: organism-based; settings: in vivo, 384 h, time 16 day
Procedure, shortened: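 Female CD1-nude mice bearing s.c. NCI-H292 tumours (cells in 50% Matrigel/50% PBS, left flank), randomized at mean 0.2 cm³, n=5/group. Body weight monitored; treatment period ended day 16.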

[8] = system: MDA-MB-468; assay: Synergistic antiproliferative activity against human MDA-MB-468 cells assessed as combination index at ED50 treated 24 hrs prior to lapatinib and measured after 72 hrs by celltiter-glo assay; format: functional; settings: time 96 hrs
[9] = system: HCC70; assay: Synergistic antiproliferative activity against lapatinib pretreated human HCC70 cells assessed as combination index at ED50 measured after 72 hrs by celltiter-glo assay; format: functional
[10] = system: HCC70; assay: Synergistic antiproliferative activity against human HCC70 cells assessed as combination index at ED50 measured after 96 hrs in presence of lapatinib by celltiter-glo assay; format: functional
[11] = system: SK-OV-3; assay: Synergistic antiproliferative activity against human SK-OV-3 cells assessed as combination index at ED75 treated 24 hrs prior to lapatinib and measured after 72 hrs by celltiter-glo assay; format: functional; settings: time 96 hrs
[12] = system: MDA-MB-468; assay: Synergistic antiproliferative activity against human MDA-MB-468 cells assessed as combination index at ED75 measured after 96 hrs in presence of lapatinib by celltiter-glo assay; format: functional
[13] = system: MDA-MB-468; assay: Synergistic antiproliferative activity against lapatinib pretreated human MDA-MB-468 cells assessed as combination index at ED90 measured after 72 hrs by celltiter-glo assay; format: functional
[14] = system: HCC1954; assay: Synergistic antiproliferative activity against lapatinib pretreated human HCC1954 cells assessed as combination index at ED90 measured after 72 hrs by celltiter-glo assay; format: functional
[15] = target: RAC-alpha serine/threonine-protein kinase (Homo sapiens) (UniProt P31749); assay: Inhibition of AKT phosphorylation at S473 residue in human HCC70 cells at 1 umol/L measured after 3 to 24 hrs in presence of lapatinib by Western blot analysis; format: cell-based; settings: dose 1.0 µmol/L, time 3-24 hrs
Sequence of RAC-alpha serine/threonine-protein kinase (Homo sapiens) (P31749 whole entry): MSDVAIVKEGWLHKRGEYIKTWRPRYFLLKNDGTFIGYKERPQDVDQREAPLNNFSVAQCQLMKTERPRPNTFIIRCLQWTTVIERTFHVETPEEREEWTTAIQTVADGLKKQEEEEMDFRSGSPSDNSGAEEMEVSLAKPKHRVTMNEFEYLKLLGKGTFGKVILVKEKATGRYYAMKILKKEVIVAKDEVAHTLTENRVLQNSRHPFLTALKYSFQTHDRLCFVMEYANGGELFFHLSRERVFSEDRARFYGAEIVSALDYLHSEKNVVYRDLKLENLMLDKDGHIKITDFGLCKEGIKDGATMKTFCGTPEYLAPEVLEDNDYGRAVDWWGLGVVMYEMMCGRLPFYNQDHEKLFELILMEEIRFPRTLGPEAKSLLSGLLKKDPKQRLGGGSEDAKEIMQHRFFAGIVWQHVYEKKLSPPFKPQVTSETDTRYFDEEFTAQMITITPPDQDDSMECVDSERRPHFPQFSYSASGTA
Procedure, shortened: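 HCC70 cells at ~70% confluence were exposed to 10 µmol/L lapatinib, 1 µmol/L MK-2206, or both, for 0, 3, 6, 12 or 24 h. Lysates were prepared in Triton X-100/Tris buffer (pH 7.5) with protease and phosphatase inhibitors. Immunoblots after SDS-PAGE and nitrocellulose transfer were probed for pAkt and pS6.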

[16] = system: HCC70; assay: Antitumor activity against human HCC70 cells xenografted in CB17/icr SCID mouse assessed as tumor growth inhibition at 120 mg/kg, po administered 3 times per week for 3 weeks starting 2 hrs post-lapatinib treatment and measured twice a week during compound dosing by caliper method; format: functional, organism-based
Procedure, shortened: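 Female C.B-17/ICR-scid mice were given s.c. HCC70 cells in 50% Matrigel/50% PBS in the left flank. They were randomized at a mean tumor size of 0.2 cm³, n = 5 per group. Lapatinib (distilled water) was given at 100 mg/kg po, 5 d/wk for 3 wk. MK-2206 (30% Captisol) was given at 120 mg/kg po, 3×/wk, 2 h after lapatinib. Calipers twice weekly; volume = […] × 0.5.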

[17] = system: BT-474; assay: Synergistic antiproliferative activity against docetaxel pretreated human BT-474 cells assessed as combination index at ED75 measured after 72 hrs by celltiter-glo assay; format: functional
[18] = system: BT-474; assay: Synergistic antiproliferative activity against docetaxel pretreated human BT-474 cells assessed as combination index at ED90 measured after 72 hrs by celltiter-glo assay; format: functional
[19] = system: MDA-MB-468; assay: Synergistic antiproliferative activity against human MDA-MB-468 cells assessed as combination index at ED50 measured after 72 hrs in presence of docetaxel by celltiter-glo assay; format: functional; procedure, shortened: as §1
[20] = system: ZR-75-1; assay: Synergistic antiproliferative activity against human ZR-75-1 cells assessed as combination index at ED75 measured after 72 hrs in presence of docetaxel by celltiter-glo assay; format: functional
[21] = system: MCF7; assay: Synergistic antiproliferative activity against human MCF7 cells assessed as combination index at ED75 measured after 72 hrs in presence of docetaxel by celltiter-glo assay; format: functional; procedure, shortened: as §1
[22] = system: MDA-MB-468; assay: Synergistic antiproliferative activity against human MDA-MB-468 cells assessed as combination index at ED75 measured after 72 hrs in presence of docetaxel by celltiter-glo assay; format: functional; procedure, shortened: as §1
[23] = system: MDA-MB-453; assay: Synergistic antiproliferative activity against human MDA-MB-453 cells assessed as combination index at ED90 measured after 72 hrs in presence of docetaxel by celltiter-glo assay; format: functional; procedure, shortened: as §1
[24] = system: MDA-MB-231; assay: Synergistic antiproliferative activity against human MDA-MB-231 cells assessed as combination index at ED90 measured after 72 hrs in presence of docetaxel by celltiter-glo assay; format: functional; procedure, shortened: as §1
[25] = system: A2780; assay: Synergistic antiproliferative activity against human A2780 cells assessed as combination index at ED75 measured after 72 hrs in presence of camptothecin by celltiter-glo assay; format: functional
Procedure, shortened: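 Cells were seeded at 2–3 × 10³ per well in RPMI 1640 with 10% FBS. At 24 h, MK-2206 and the partner drug were added simultaneously at constant concentration ratios spanning each agent's IC₅₀, for 72 h. Growth was read as cellular ATP by CellTiter-Glo. CI was taken from median-effect plots of each agent alone and in combination (Chou–Talalay), at ED₅₀, ED₇₅ and ED₉₀.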

[26] = system: NCI-H1993; assay: Synergistic antiproliferative activity against human NCI-H1993 cells assessed as combination index at ED25 to ED90 measured after 72 hrs in presence of carboplatin by celltiter-glo assay; format: functional

SMILES: Cl.NC1(c2ccc(-c3nc4ccn5c(=O)[nH]nc5c4cc3-c3ccccc3)cc2)CCC1
- IC50 [1]: 13.5 µM
- CI75 [2]: 0.28
- CI75 [3]: 0.13
- CI75 [4]: 0.13
- CI90 [5]: 0.12
- CI90 [6]: 0.52
- Activity [7]: Non-Toxic
- CI50 [8]: 0.18
- CI50 [9]: 0.18
- CI50 [10]: 0.18
- CI75 [11]: 0.18
- CI75 [12]: 0.18
- CI90 [13]: 0.18
- CI90 [14]: 0.18
- inhibition [15]: Active
- TGI [16]: Active
- CI75 [17]: 0.5
- CI90 [18]: 0.3
- CI50 [19]: 0.9
- CI75 [20]: 0.2
- CI75 [21]: 0.5
- CI75 [22]: 0.8
- CI90 [23]: 0.3
- CI90 [24]: 0.7
- CI75 [25]: 0.4
- CI [26]: 0.44
